Activity calls are given as the source filed them. No cut-off for these calls is given here.
Columns and labels:
[1] = tested on: Mast/stem cell growth factor receptor Kit (Homo sapiens), P10721 [T670I]; assay: Inhibition of TEL fused c-KIT T670I mutant (unknown origin) transfected in mouse BAF3 cells assessed as growth inhibition after 72 hrs by CCK8 assay; assay type: cell-based
Outline: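 Tel-c-KIT-transformed BaF3 lines (IL-3 independent) kept in RPMI 1640 with 10% FBS, 2% L-glutamine and pen/strep. Cells at 1.5 to 5 × 10^4 cells/mL mixed with graded compound and incubated 72 h at 37 °C, 5% CO2. Viability by CCK-8 absorbance at 450 nm, normalized to DMSO. GI50 from dose–response fit.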

[2] = molecular target: Serine/threonine-protein kinase PAK 2 (Homo sapiens, UniProt Q13177); assay: Inhibition of wild-type human partial length PAK2 (P151 to R525 residues) expressed in bacterial expression system after 1 hr by Z-LYTE assay
Serine/threonine-protein kinase PAK 2, sequence (Q13177 whole entry, the tested form may be a part): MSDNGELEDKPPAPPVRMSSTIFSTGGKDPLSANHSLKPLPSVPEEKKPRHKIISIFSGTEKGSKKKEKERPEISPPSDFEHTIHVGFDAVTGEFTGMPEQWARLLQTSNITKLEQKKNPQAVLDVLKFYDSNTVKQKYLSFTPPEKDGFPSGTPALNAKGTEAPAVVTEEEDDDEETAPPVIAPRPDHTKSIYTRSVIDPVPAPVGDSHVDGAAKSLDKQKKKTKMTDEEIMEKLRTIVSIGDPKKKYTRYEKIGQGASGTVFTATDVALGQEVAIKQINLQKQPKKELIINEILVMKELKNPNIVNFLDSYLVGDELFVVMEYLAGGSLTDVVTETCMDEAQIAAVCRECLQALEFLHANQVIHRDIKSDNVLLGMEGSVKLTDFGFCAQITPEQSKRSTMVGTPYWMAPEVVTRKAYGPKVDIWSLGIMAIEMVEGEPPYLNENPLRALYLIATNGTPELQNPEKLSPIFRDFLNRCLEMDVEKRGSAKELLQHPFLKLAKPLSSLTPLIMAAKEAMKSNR

[3] = tested on: Mast/stem cell growth factor receptor Kit (Homo sapiens), P10721 [UNDEFINED MUTATION]; assay: Inhibition of c-KIT 560 to 578 deletion mutant in human GISTT1 cells assessed as reduction in AKT phosphorylation at S473 residue at 0.1 uM to 3 uM after 1 hr by Western blot analysis; assay type: cell-based
Mast/stem cell growth factor receptor Kit (Homo sapiens), P10721 [UNDEFINED MUTATION], sequence (P10721 whole entry, looked up, stated change not applied): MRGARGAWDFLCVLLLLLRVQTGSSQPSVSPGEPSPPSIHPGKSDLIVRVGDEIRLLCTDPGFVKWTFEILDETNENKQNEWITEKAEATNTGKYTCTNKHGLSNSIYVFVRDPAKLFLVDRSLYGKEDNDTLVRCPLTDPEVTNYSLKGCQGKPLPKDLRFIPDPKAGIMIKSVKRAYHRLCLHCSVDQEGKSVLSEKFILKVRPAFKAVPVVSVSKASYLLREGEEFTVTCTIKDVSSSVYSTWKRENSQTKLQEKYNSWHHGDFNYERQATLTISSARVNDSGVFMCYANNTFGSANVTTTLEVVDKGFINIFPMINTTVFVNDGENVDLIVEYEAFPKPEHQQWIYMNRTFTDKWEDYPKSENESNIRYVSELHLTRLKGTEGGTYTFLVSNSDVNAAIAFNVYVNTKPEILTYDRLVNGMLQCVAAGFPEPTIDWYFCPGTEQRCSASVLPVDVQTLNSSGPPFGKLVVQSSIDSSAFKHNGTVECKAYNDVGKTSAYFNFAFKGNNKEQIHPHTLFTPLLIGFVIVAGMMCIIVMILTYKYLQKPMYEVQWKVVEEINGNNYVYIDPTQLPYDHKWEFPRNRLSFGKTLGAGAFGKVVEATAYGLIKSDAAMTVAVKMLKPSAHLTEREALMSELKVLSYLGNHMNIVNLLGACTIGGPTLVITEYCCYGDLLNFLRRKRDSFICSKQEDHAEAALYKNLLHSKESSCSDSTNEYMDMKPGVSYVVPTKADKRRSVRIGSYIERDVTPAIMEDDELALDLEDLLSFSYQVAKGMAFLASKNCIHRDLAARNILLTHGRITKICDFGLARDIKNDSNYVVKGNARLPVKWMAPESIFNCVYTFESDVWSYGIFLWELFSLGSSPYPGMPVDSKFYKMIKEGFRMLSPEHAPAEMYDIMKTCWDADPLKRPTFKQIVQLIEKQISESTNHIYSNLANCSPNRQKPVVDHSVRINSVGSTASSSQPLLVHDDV
Outline: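 Serial compound dilutions applied for 1 h to GIST-T1, GIST-T1-T670I (CRISPR/Cas9 T670I knock-in, clone confirmed by Sanger sequencing) or GIST-5R cells in DMEM with 10% FBS. Cells then lysed and phospho-proteins detected by standard Western blotting.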

[4] = species: Homo sapiens; assay: Induction of apoptosis in human GIST5R cells harboring c-KIT 560 to 578 deletion/T670I double mutant assessed as increase in cleaved PARP level after 24 hrs by Western blot analysis; assay type: functional, cell-based
Outline: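 GIST cells grown in DMEM with 10% FBS, treated 24 h with serially diluted compound; apoptosis read by Western blot for PARP, with GAPDH as loading control.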

[5] = Half-life in Sprague-Dawley rat at 10 mg/kg, po measured after 5 to 720 mins by LC-tandem mass spectrometry analysis; assay type: ADME, organism-based; conditions: in vivo
Outline: (§1)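 Male Sprague-Dawley rats (190-210 g), fasted 12 h, randomized into two groups: 1 mg/kg i.v. or 10 mg/kg p.o., both formulated in 10% DMSO/90% of 5% glucose water. Blood sampled at 2-720 min (i.v.) or 5-720 min (p.o.). Plasma protein-precipitated with methanol, caffeine internal standard, LC-MS/MS. Noncompartmental analysis; triplicate, ±SD.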

[6] = Cmax in Sprague-Dawley rat at 10 mg/kg, po measured after 5 to 720 mins by LC-tandem mass spectrometry analysis; assay type: ADME, organism-based; set-up: dose 10 mg/kg, route oral; conditions: in vivo; outline: as §1
[7] = tested on: Mus musculus; assay: Inhibition of ERK phosphorylation at T202/Y204 residue in tumor of human GIST5R cells xenografted in nude mouse at 100 mg/kg, po administered as single dose and measured at 2 hrs; assay type: functional, organism-based
Outline: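 Female nu/nu mice bearing subcutaneous GIST-5R tumors (cells in Matrigel, right flank) given one oral dose of 100 mg/kg in 0.5% methylcellulose/0.4% Tween80. Tumors collected over a 2 h time course. p-c-KIT, p-ERK and p-AKT measured alongside plasma drug levels.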

Mast/stem cell growth factor receptor Kit (Homo sapiens), P10721 [T670I], sequence (P10721 whole entry T670I, the tested form may be a part): as the sequence (P10721 whole entry, looked up, stated change not applied) above, with T670I counted along it

For `O=C(CC(=O)Nc1ccc2c(/C=C/c3ccccn3)n[nH]c2c1)Nc1cccc(F)c1`, the GI50 [1] was 44 nM, the IC50 [2] was greater than 10000 nM and the inhibition [3] was “Active”. The Activity [4] was “Dose-dependent effect”, the half-life [5] was 4.9 h and the Cmax [6] was 97.1 ng/mL. The inhibition [7] was “Active”.
